Reference: paper PMC8244166 (Neuron, 2020)
Several values for one entry are separate records, joined by “and”; a condition that tells them apart may be missing. Equal entries are not always repeated.

How the values were obtained:
Glu864Trp channel = test: Single channel recordings, point mutant; assay type: cell-based, human; conditions: +80 mV
TRPA1 channel = test: Inside-out single channel / macropatch recordings; assay type: cell-based, human; conditions: for opening frequency / single channel open probability (Po) / open state dwell time: inside-out; for opening frequency / single channel open probability (Po): +80 mV, 100 nM WaTx (n = 8); for opening frequency / single channel open probability (Po) / Erev (reversal potential): 1 μM GNE551 (n = 5); for open state dwell time: agonist-activated channels; for Erev (reversal potential): 10 μM AITC (n = 4); for Px/PNa (ion selectivity against Na+) / y (single channel conductance): 1 μM GNE551, 10 μM AITC; for channel desensitization: nominally Ca2+-free solutions, AITC 10 μM, GNE551 1 μM
[1] = test system: GNE551-evoked nocifensive behavior; test: Inhibition of GNE551-evoked nocifensive behavior, PK/PD; assay type: in vivo, rat
[2] = test system: AITC-evoked nocifensive behavior; test: Inhibition of AITC-evoked nocifensive behavior, PK/PD; assay type: in vivo, rat; conditions: 30 mg/kg dosing
[3] = Rat pharmacokinetics after oral gavage; assay type: in vivo
hTRPA1 [4] = biological target: T1, hTRPA1 (Homo sapiens, UniProt O75762)
hTRPA1 [5] = biological target: T1, hTRPA1; test: Ca2+ influx assay, HEK293-F cells expressing human TRPA1; assay type: cell-based
Gln940Val TRPA1 = test: Whole-cell patch clamp, point mutant; assay type: cell-based, human; conditions: GNE551 1.5 μM, AITC positive control, n = 4
Method in brief: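 HEK293-F cells are recorded whole-cell one day after transient transfection. From a 0 mV holding potential, the protocol is 10 msec at −80 mV, a 200 msec ramp to +80 mV, then 10 msec at +80 mV, applied once per second. Nominally Ca2+-free solutions are used: bath NaCl/HEPES with 0.1 mM EGTA, pH 7.4; pipette CsF with 10 mM EGTA, pH 7.2. Compounds are delivered by fast solution exchange.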

chicken TRPA1 = test: Ca2+ assay, species TRPA1; assay type: cell-based; conditions: concentration as high as 50 μM
Method in brief: (§1)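 HEK293-F cells are transiently transfected with the TRPA1 construct one day before imaging. Cells are loaded with a calcium-sensitive dye for 1 h at 37 °C. Compound is added and fluorescence (Ca2+ RFU) is recorded on a kinetic fluorescence imager. EC50 comes from nonlinear regression constrained to EC50 > 0, Bottom = 0 and Hill slope between 1 and 3.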

[6] = test system: chimera containing S1-S6 domains of chicken TRPA1; test: Ca2+ assay, human-chicken chimera; assay type: cell-based
Method in brief: as §1

NK1 receptor [7] = test: CEREP panel binding inhibition; conditions: 10 μM
human TRPV1 = test: Ion channel selectivity test; assay type: cell-based; conditions: 20 μM
[8] = test system: TRPA1 Ser887 to Trp or Met; test: Ca2+ assay, point mutants; assay type: cell-based, human
Method in brief: as §1

[9] = test system: human potassium channel hERG1; test: Ion channel selectivity test; assay type: cell-based; conditions: 10 μM
TRPA1 Phe909Ala = test: Ca2+ assay, point mutant; assay type: cell-based, human
Method in brief: as §1

NK1 receptor [10] = test: NK1 receptor agonist / antagonist assay; assay type: cell-based; conditions: up to 30 μM
[11] = test system: rat hind paw nocifensive behavior; test: Nocifensive behavior after intraplantar agonist injection; assay type: in vivo; conditions: for cumulative nocifensive time: n = 7
Method in brief: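 Male Sprague-Dawley rats aged 8 weeks or older are used; KO versus WT littermates from heterozygote crosses include both sexes. Under light restraint, a unilateral intraplantar injection of 25 μL is given with a 30-gauge needle: reference electrophile 0.1% or test agonist 10 mM. Rats are video-recorded 15 min (reference) or 30 min (test agonist) during the light phase. Licking, flicking and guarding time is scored blind offline, and groups are compared by two-tailed t-test.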

[12] = test system: TRPA1 Gln940 to Asn, Val or Ala; test: Ca2+ assay, point mutants; assay type: cell-based, human
Method in brief: as §1

TRPA1 from dog = test: Ca2+ assay, species TRPA1; assay type: cell-based
Method in brief: as §1

TRPA1 Glu864Trp mutant = test: Ca2+ assay, point mutant; assay type: cell-based, human; conditions: high background Ca2+ signals
Method in brief: as §1

[13] = Glutathione reactivity assay; assay type: physicochemical; conditions: 10 μM compound, 1 mM glutathione, pH7.4, 37°C, 30 minutes
Method in brief: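 The test compound (10 μM) is incubated with or without 1 mM glutathione in 50 mM potassium phosphate, pH7.4, at 37°C for 30 minutes, and the reaction is stopped on ice. Samples run by UHPLC-MS on a C18 column at 40 °C and 0.4 mL/min, with a 0.1% formic acid water/acetonitrile gradient of 5–50% B over 15 minutes, then a 95% B wash.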

TRPA1 from guinea pig = test: Ca2+ assay, species TRPA1; assay type: cell-based
Method in brief: as §1

TRPA1 from rat = test: Ca2+ assay, species TRPA1; assay type: cell-based
Method in brief: as §1

[14] = test system: TRPA1 Tyr840 to Trp, His, Leu, or Ala; test: Ca2+ assay, point mutants; assay type: cell-based, human
Method in brief: as §1

human TRPC6 = test: Ion channel selectivity test; assay type: cell-based; conditions: 20 μM
TRPA1 Tyr840 to Phe = test: Ca2+ assay, point mutant; assay type: cell-based, human; conditions: versus wild type
Method in brief: as §1

[15] = test system: rat dorsal root ganglion neurons; test: Ca2+ influx in dorsal root ganglion neurons; assay type: cell-based; conditions: WT versus TRPA1 KO rats
TRPA1 from rhesus monkey = test: Ca2+ assay, species TRPA1; assay type: cell-based
Method in brief: as §1

human TRPM8 = test: Ion channel selectivity test; assay type: cell-based; conditions: 20 μM
hTRPA1 [16] = biological target: T1, hTRPA1; test: Whole-cell voltage-clamp recordings of TRPA1-expressing HEK293-F cells; assay type: cell-based; conditions: for current of second application compared to the first: whole-cell, n = 3
[17] = test system: Cav1.2 (L-dihydropyridine site); test: CEREP panel binding inhibition
Cav1.2 = Cav1.2 assay; assay type: cell-based; conditions: up to 30 μM
[18] = test system: TRPA1 Ser873Val/Thr874Leu; test: Ca2+ assay, point mutant; assay type: cell-based, human
Method in brief: as §1

[19] = test system: Gln940Val mutant human channel; test: Ca2+ assay, point mutant; assay type: cell-based
Method in brief: as §1

cryo-EM structure = biological target: the molecule itself; test: cryo-EM structure

T1 sequence (O75762 whole entry): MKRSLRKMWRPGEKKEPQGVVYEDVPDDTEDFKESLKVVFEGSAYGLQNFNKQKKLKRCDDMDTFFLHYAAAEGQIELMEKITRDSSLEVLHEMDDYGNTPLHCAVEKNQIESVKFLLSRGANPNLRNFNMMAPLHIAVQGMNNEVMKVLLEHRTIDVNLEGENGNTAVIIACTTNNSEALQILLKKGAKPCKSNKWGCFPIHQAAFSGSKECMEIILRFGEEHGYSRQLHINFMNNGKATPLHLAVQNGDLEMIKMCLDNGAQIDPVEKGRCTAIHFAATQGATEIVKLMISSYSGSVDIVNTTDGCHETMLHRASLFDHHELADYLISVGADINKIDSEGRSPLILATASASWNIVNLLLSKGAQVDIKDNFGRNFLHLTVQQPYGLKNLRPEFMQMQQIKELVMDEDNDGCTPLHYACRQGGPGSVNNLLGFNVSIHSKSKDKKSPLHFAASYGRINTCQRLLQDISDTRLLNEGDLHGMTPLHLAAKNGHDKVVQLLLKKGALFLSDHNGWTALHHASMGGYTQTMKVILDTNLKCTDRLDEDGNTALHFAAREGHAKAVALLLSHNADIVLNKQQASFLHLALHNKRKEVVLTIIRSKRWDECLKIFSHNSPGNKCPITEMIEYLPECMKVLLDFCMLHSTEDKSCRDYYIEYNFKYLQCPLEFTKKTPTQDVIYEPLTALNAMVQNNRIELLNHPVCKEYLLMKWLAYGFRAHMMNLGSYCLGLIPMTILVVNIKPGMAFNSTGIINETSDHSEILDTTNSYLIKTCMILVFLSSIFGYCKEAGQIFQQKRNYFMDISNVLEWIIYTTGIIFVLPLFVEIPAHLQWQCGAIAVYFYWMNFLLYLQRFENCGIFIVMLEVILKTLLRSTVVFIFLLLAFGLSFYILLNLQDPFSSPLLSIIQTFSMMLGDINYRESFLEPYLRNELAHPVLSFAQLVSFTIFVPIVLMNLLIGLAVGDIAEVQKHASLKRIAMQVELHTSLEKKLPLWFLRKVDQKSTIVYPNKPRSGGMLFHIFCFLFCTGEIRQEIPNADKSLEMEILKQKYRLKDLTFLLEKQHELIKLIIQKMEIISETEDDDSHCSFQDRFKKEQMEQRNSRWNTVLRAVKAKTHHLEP

## CCC(=N\O)/C(C)=C/c1ccc(F)cc1 [A-967079, reference compound]
Glu864Trp channel; A-967079 1 μM
  block of high basal activity: blocked

## WaTx: cell-penetrating peptide toxin that activates TRPA1 (ASPQQAKYCYEQCNVNKVPFDQCYQMCSPLERS) [reference compound]
TRPA1 channel
  opening frequency: 1.7 ± 0.5 Hz
  single channel open probability (Po): 0.045 ± 0.012
  open state dwell time: 2.2 milliseconds

## Cn1cnc2ncn(Cc3nc(CCc4ccc(Cl)cc4)no3)c(=O)c21 [AMG0902]
[1]; 30 mg/kg
  block of GNE551-induced response: 38%
[1]; increasing oral doses of antagonist
  latency to GNE551-induced nocifensive behavior: lengthened the latency
[2]
  block of AITC-induced response: 86%
[3]
  Tmax (time point of maximal plasma concentration): 1 h

## cell-penetrating peptide toxin WaTx (from UniProt C0HLG4 36-68)
hTRPA1 [4]
  open state dwell time of WaTx-activated channels, inside-out patches: 2.2 milliseconds

## COc1ccc(OC)c(NC(=O)c2nnn(Cc3ccc(Br)cc3F)c2N)c1 [GNE551, 5-amino-1-(4-bromo-2-fluorobenzyl)-N-(2,5-dimethoxyphenyl)-1H-1,2,3-triazole-4-carboxamide]
TRPA1 channel; cation Ca2+
  Erev (reversal potential): −25.6 ± 1.1 mV
  Px/PNa (ion selectivity against Na+): 15.7 ± 1.1
  y (single channel conductance): 21.6 ± 2.8 pS
TRPA1 channel; cation Mg2+
  Erev (reversal potential): −13.2± 2.7 mV
  Px/PNa (ion selectivity against Na+): 7.2 ± 1.3
TRPA1 channel; cation Na+
  y (single channel conductance): 101.4 ± 6.8 pS
TRPA1 channel
  opening frequency: 4.6 ± 0.6 Hz
  single channel open probability (Po): 0.41 ± 0.07 and 0.41
  open state dwell time: 20.9 milliseconds
  channel desensitization: did not result in desensitization
hTRPA1 [5]
  EC50: 254 nM
hTRPA1 [5]; Ca2+ influx, human TRPA1
  efficacy compared to AITC: equally efficacious
Gln940Val TRPA1
  activation of mutant channel: failed to activate
Chicken TRPA1
  channel activation: no effect
[6]
  response of chimera: lost response
NK1 receptor [7]
  binding inhibition: > 75%
Human TRPV1
  activation or block of channel: did not activate or block
[8]
  effect of mutation on activation: loss of activation
[9]
  inhibition of channel: did not inhibit
TRPA1 Phe909Ala
  effect of mutation on GNE551 activation: not affected
NK1 receptor [10]
  agonistic or antagonistic effect on NK1 receptor: did not translate to significant agonistic or antagonistic effect
Glu864Trp channel; GNE551 1 μM, n = 4, basal Po 0.56 ± 0.05
  open probability (Po): 0.80 ± 0.08
[11]; GNE551 10 mM, 25 μl, WT rats
  latency to nocifensive response: reduced
[11]; GNE551 10 mM, possibly vehicle effect
  residual response in TRPA1 KO rats: 13%
[11]; first 5 min after injection of GNE551
  nocifensive behaviors: virtually no paw flicking, licking, or guarding
[11]; intraplantar GNE551 1, 3, and 10 mM, 25 μl, WT rats
  nocifensive response: dose-dependent manner
[11]; intraplantar GNE551, 30-min observation
  time to plateau of nocifensive behaviors after injection: 15 to 20 min
[12]
  effect of mutation on sensitivity to GNE551: completely abolished
TRPA1 from dog
  channel activation: activated
TRPA1 Glu864Trp mutant
  response of mutant to agonist stimulation: almost lost responses
[13]
  glutathione adduct formation: did not form an adduct
TRPA1 from guinea pig
  channel activation: activated
TRPA1 from rat
  channel activation: activated
[14]
  effect of mutation on sensitivity to GNE551: completely abolished
Human TRPC6
  activation or block of channel: did not activate or block
TRPA1 Tyr840 to Phe
  reduction of potency by mutation: six-fold
[15]
  specificity of activation in DRG neurons: solely activated TRPA1 channels
TRPA1 from rhesus monkey
  channel activation: activated
Human TRPM8
  activation or block of channel: did not activate or block
hTRPA1 [16]
  EC50: 141 nM
hTRPA1 [16]; +80 mV
  current of second application compared to the first: 93.5 ± 0.5%
hTRPA1 [16]; −80 mV
  current of second application compared to the first: 89.0 ± 6.3%
[17]
  inhibition at 10 µM: > 75%
Cav1.2
  inhibition of Cav1.2: did not translate to
[18]
  effect of mutation on GNE551 activation: not affected
[19]
  effect of mutation on GNE551 activation: nearly abolished

## C=CCN=C=S [AITC, allyl isothiocyanate, reference compound]
TRPA1 channel; cation Ca2+
  y (single channel conductance): 30.9 ± 6.2 pS
TRPA1 channel; cation Mg2+
  Erev (reversal potential): −19.1 ± 1.5 mV
  y (single channel conductance): 30.1 ± 6.8 pS
TRPA1 channel; cation Na+
  y (single channel conductance): 134.9 ± 11.6 pS
TRPA1 channel
  channel desensitization: desensitized within seconds
Gln940Val TRPA1
  activation of mutant channel: robust response
[11]; after 10 min, AITC 0.1%, 25 μl
  nocifensive response: completely disappeared
[11]; first 5 min period, AITC 0.1%, 25 μl, WT rats
  cumulative nocifensive time: 102 ± 19 s
[11]; intraplantar AITC 0.1%, 25 μl, WT and TRPA1 KO rats
  nocifensive behavior: elicited nocifensive behavior in wild type (WT) but not in knock out (KO) rats
[11]; second 5 min period, AITC 0.1%, 25 μl, WT rats
  cumulative nocifensive time: 57.7 ± 11.1 s
TRPA1 Glu864Trp mutant
  response of mutant to agonist stimulation: almost lost responses
[13]
  glutathione adduct formation: formed a glutathione adduct
hTRPA1 [16]; −80 mV
  current of second application compared to the first: 19.4 ± 4.3%

B1: human TRPA1 [Ser448-Thr1078], truncated and non-functional construct for structural studies (domain or fragment)
chain: GSGGSGGSGGSGGSPLHFAASYGRINTCQRLLQDISDTRLLNEGDLHGMTPLHLAAKNGHDKVVQLLLKKGALFLSDHNGWTALHHASMGGYTQTMKVILDTNLKCTDRLDEDGNTALHFAAREGHAKAVALLLSHNADIVLNKQQASFLHLALHNKRKEVVLTIIRSKRWDECLKIFSHNSPGNKCPITEMIEYLPECMKVLLDFCMLHSTEDKSCRDYYIEYNFKYLQCPLEFTKKTPTQDVIYEPLTALNAMVQNNRIELLNHPVCKEYLLMKWLAYGFRAHMMNLGSYCLGLIPMTILVVNIKPGMAFNSTGIINETSDHSEILDTTNSYLIKTCMILVFLSSIFGYCKEAGQIFQQKRNYFMDISNVLEWIIYTTGIIFVLPLFVEIPAHLQWQCGAIAVYFYWMNFLLYLQRFENCGIFIVMLEVILKTLLRSTVVFIFLLLAFGLSFYILLNLQDPFSSPLLSIIQTFSMMLGDINYRESFLEPYLRNELAHPVLSFAQLVSFTIFVPIVLMNLLIGLAVGDIADVQKHASLKRIAMQVELHTSLEKKLPLWFLRKVDQKSTIVYPNKPRSGGMLFHIFCFLFCTGEIRQEIPNADKSLEMEILKQKYRLKDLTFLLEKQHELIKLIIQKMEIISET
cryo-EM structure
  binding result: binds
